Data on seven compounds can be found in ChEMBL document CHEMBL4831480, “Identification of First-in-Class Inhibitors of Kallikrein-Related Peptidase 6 That Promote Oligodendrocyte Differentiation” (J Med Chem, 2021).

The structures appear in SMILES notation. Calls of active or inactive are those of the source. The calls are words filed in the database; no cut-off is given here.

Series [1] addresses T1, Kallikrein-6 (Homo sapiens, UniProt Q92876). The experiment in a line: Inhibition of KLK6 (unknown origin) assessed as release of AMC fluorescent product using Boc-QAR-AMC as substrate incubated for 30 mins by microplate reader. Conditions: read-out: IC50.
The target of series [2] is T1, Kallikrein-6. Kind of series: Competitive inhibition of KLK6 (unknown origin) using Boc-QAR-AMC as substrate incubated for 30 mins by Dixon plot analysis.
In series [3] the target is T2, Kallikrein-1 (Homo sapiens, UniProt P06870). Kind of series: Inhibition of KLK1 (unknown origin) assessed as release of AMC fluorescent product using H-PFR-AMC as substrate incubated for 30 mins by microplate reader.
T2 sequence (P06870 whole entry): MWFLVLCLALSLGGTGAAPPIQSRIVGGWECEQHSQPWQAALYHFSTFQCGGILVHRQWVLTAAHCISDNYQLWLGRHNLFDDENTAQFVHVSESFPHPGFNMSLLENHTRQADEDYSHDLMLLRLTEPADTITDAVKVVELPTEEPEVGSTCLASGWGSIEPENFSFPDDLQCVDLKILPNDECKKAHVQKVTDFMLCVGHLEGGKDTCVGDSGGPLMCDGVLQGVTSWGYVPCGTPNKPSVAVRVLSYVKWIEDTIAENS
Series [4] has as its target T3, Kallikrein-8 (Homo sapiens) (UniProt O60259).
T3 sequence (whole entry): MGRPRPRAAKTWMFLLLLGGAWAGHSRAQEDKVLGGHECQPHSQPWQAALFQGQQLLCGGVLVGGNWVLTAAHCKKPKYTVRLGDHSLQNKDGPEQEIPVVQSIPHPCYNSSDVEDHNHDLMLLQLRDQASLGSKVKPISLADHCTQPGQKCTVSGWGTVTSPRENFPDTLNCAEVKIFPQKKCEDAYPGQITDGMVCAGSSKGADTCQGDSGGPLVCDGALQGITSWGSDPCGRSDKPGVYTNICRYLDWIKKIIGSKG
Kind of series: Inhibition of KLK8 (unknown origin) assessed as inhibition of release of AMC fluorescent product using H-VPR-AMC as substrate at 10 uM incubated for 30 mins by microplate reader relative to control.

In another series the target is T4, Caspase-6 (Homo sapiens) (UniProt P55212).
T4 sequence (whole entry): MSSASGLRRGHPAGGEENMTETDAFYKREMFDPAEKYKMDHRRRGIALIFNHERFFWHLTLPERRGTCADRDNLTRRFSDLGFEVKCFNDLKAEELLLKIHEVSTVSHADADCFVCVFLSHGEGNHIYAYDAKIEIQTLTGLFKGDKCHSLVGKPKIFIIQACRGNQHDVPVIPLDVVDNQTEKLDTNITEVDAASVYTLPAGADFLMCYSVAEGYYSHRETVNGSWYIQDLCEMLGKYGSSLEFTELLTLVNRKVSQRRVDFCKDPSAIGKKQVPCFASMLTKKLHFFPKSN
Kind of series: Inhibition of Caspase-6 (unknown origin) assessed as inhibition of release of AMC fluorescent product using Ac-VEID-AMC as substrate at 10 uM incubated for 30 mins by microplate reader relative to control. An outline of the steps:
(§1)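 Each inhibitor at 10 μM was preincubated 15 min at 37 °C with the protease at an optimized concentration in its own buffer. Reaction started with AMC substrate: Ac-VDVAD-AMC 25 μM (caspase-2), Ac-DEVD-AMC 10 μM (caspase-3), Ac-VEID-AMC 100 μM (caspase-6), Z-LR-AMC 50 μM (cathepsin L), Z-GGR-AMC 100 μM (tPA). Read for 30 min at 37 °C; % inhibition from initial rates versus DMSO; 3 independent experiments.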

The target of series [5] is Procathepsin L (Homo sapiens) (UniProt P07711). Kind of series: Inhibition of Cathepsin L (unknown origin) assessed as inhibition of release of AMC fluorescent product using Z-LR-AMC as substrate at 10 uM incubated for 30 mins by microplate reader relative to control. An outline of the steps:
as §1

For the next series, the target named is Trypsin (Homo sapiens) (UniProt P07477+P07478+P35030). Kind of series: Inhibition of Trypsin (unknown origin) assessed as inhibition of release of AMC fluorescent product using […] as substrate at 10 uM incubated for 30 mins by microplate reader relative to control. In kind it is protein assay.
The target of a further series is T5, Trypsin-3 (Homo sapiens) (UniProt P35030).
T5 sequence (whole entry): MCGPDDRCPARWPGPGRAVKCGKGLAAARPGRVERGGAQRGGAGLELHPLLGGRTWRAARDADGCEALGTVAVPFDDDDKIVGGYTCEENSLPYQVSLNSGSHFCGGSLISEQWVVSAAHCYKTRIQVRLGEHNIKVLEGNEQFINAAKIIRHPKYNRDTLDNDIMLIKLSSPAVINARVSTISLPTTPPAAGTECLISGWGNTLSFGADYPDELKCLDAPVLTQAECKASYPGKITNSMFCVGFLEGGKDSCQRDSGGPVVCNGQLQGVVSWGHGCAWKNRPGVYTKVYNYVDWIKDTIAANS
Kind of series: Inhibition of Trypsin 3 (unknown origin) assessed as inhibition of release of AMC fluorescent product using […] as substrate at 10 uM incubated for 30 mins by microplate reader relative to control.

The next series has as its target Plasminogen (Homo sapiens, UniProt P00747). The experiment in a line: Competitive inhibition of plasmin (unknown origin) using Boc-QAR-AMC as substrate incubated for 30 mins by Dixon plot analysis.
Series [6] relates to Cortical neurone. Kind of series: Cytotoxicity against Swiss mouse cortical cells assessed as cell viability at 10 uM incubated for 24 hrs by XTT assay. It counts as cell-based. (In general: Tetrazolium dyes change colour on reduction, which living cells bring about.)
The next series has as its system Prothrombin/thrombin. Kind of series: Inhibition of Thrombin (unknown origin) assessed as inhibition of release of AMC fluorescent product using […] as substrate at 10 uM incubated for 30 mins by microplate reader relative to control. Conditions: Homo sapiens.
Series [7] can be described thus: Cytotoxicity against Swiss mouse cortical cells assessed as cell viability at 50 uM incubated for 24 hrs by XTT assay. It counts as cell-based, Cortical neurone. Particulars: mouse cortical cells (cortical neurones), read-out: Activity.
The subject of series [8] is CG-4. The experiment in a line: Induction of oligodendrocyte differentiation in Sprague-Dawley rat CG-4 cells assessed as matured oligodendrocyte by measuring increase in mCherry positive cells at 6 to 8 uM measured after 4 days by fluorescence imaging analysis. In kind it is functional, cell-based. Particulars: dose 6-8 µM, time 4.0 day.
A short description of series [9]: Toxicity in human blood assessed as effect on activated partial thromboplastin time. In kind it is tissue-based.
Series [10] can be described thus: Toxicity in human blood assessed as effect on prothrombin ratio. It counts as tissue-based.
A short description of series [11]: Permeability in human Caco-2 cells assessed as compound recovery. It counts as ADME, cell-based. Particulars: read-out: Activity.
Series [12] can be described thus: Metabolic stability in human liver microsomes assessed as half life. In kind it is ADME, Microsome.
Series [13] concerns the target Voltage-gated inwardly rectifying potassium channel KCNH2 (Homo sapiens, UniProt Q12809). The experiment in a line: Inhibition of human ERG.
Series [14] relates to Microglia. Kind of series: Anti-inflammatory activity in new born Wistar rat brain microglia assessed as reduction in LPS-induced TNFalpha expression measured after 24 hrs by ELISA. Background: An ELISA detects its analyte on a solid surface through an enzyme-linked reagent.
Series [15] concerns Microglia. Kind of series: Anti-inflammatory activity in new born Wistar rat brain microglia assessed as reduction in LPS-induced IL-1beta expression measured after 24 hrs by ELISA.
The target of series [16] is T2, Kallikrein-1. The experiment in a line: Competitive inhibition of KLK1 (unknown origin) assessed as release of AMC fluorescent product using H-PFR-AMC as substrate incubated for 30 mins by microplate reader.
In series [17] the test system is Cortical neurone. Kind of series: Cytotoxicity against Swiss mouse cortical cells assessed as cell viability at 25 uM incubated for 24 hrs by XTT assay. In kind it is cell-based.
The subject of series [18] is CG-4. Kind of series: Induction of oligodendrocyte differentiation in Sprague-Dawley rat CG-4 cells assessed as matured oligodendrocyte by measuring increase in mCherry positive cells at 2 uM measured after 4 days by fluorescence imaging analysis. It counts as functional, cell-based. Particulars: time 4.0 day.
The nature of series [19]: Cytotoxicity against Sprague-Dawley rat CG-4 cells assessed as cell death at 30 uM measured after 4 days by fluorescence imaging analysis. In kind it is cell-based. Particulars: cg-4, 96 h, time 4 day.

Procathepsin L (Homo sapiens), sequence (P07711 114-333 limits assumed): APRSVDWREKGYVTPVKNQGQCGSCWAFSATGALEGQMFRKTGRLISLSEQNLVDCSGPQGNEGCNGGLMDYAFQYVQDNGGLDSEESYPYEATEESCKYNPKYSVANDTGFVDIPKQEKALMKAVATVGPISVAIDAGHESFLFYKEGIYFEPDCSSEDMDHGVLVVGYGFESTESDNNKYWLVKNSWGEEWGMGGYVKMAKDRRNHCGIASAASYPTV
Voltage-gated inwardly rectifying potassium channel KCNH2, sequence (Q12809 whole entry): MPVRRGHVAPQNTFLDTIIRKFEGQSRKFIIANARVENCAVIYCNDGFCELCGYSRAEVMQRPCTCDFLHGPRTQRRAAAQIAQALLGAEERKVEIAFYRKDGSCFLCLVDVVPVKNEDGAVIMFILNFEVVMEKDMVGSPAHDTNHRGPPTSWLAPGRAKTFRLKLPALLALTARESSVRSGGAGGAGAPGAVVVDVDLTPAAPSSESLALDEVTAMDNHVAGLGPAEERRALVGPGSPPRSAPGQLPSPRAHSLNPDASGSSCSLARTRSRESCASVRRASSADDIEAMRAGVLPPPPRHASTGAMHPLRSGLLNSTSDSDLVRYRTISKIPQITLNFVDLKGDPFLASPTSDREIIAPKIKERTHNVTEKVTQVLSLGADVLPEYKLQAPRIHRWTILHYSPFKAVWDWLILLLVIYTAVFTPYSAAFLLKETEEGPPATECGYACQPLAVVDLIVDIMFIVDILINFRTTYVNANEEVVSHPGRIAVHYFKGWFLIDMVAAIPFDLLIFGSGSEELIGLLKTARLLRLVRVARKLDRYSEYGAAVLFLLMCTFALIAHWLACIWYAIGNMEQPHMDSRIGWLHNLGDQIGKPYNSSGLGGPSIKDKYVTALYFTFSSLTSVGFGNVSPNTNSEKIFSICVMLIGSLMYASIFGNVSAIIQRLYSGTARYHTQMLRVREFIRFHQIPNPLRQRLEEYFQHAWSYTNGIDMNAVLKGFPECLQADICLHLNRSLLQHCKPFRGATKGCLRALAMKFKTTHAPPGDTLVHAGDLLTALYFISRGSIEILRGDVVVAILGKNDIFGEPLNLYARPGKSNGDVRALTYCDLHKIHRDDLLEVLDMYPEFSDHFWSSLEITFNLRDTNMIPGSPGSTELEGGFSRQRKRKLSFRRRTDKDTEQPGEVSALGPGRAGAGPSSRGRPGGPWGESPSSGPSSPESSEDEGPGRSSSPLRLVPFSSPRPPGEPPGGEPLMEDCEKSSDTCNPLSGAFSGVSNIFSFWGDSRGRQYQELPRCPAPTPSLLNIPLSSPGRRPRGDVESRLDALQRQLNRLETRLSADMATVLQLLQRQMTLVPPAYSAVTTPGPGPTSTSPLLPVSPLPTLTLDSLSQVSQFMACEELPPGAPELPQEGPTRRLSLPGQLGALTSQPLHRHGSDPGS
Plasminogen, sequence (P00747 97-580 limits assumed): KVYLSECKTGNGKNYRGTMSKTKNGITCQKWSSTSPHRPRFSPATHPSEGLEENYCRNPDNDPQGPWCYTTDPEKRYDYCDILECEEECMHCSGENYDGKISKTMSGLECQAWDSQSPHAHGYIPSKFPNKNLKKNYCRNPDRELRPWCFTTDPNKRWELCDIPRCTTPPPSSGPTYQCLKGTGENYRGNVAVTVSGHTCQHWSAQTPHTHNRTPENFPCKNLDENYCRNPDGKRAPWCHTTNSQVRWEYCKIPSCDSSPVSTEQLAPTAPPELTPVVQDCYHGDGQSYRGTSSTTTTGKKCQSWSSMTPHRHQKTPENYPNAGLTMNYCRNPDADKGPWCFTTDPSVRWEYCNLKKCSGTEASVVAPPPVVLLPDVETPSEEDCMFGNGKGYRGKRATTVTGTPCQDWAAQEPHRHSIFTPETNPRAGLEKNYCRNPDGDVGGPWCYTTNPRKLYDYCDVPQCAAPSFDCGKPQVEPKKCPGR
Plasminogen, sequence (P00747 581-810 limits assumed): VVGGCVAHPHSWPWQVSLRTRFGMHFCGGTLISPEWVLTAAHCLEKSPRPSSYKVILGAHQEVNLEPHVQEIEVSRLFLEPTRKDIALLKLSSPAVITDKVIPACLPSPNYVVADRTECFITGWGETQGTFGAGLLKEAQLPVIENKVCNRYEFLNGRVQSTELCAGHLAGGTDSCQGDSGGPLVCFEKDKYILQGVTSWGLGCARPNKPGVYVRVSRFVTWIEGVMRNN

For `Cl.NCc1ccc(NC(=O)c2ccc3ccccc3c2O)cc1`, the IC50 – broadly, the concentration needed to halve the response being measured – was 6.9 µM on Kallikrein-6 [1] and 21.3 µM at Kallikrein-1 [3]. The Ki – broadly, a dissociation constant, usually derived from enzyme kinetics or from competition with a known ligand – at Kallikrein-6 [2] was 2.4 µM; at Plasminogen it was 1.5 µM. For the same compound, the inhibition (usually the drop in the measured response relative to a control, in per cent) was found to be 22% in series [4]; 56% on Caspase-6 (Homo sapiens); 30% in [5]; 34% at Trypsin (Homo sapiens); 30% on Trypsin-3 (Homo sapiens); 5% in the series with Prothrombin/thrombin. Further, in the series on Cortical neurone [6], the Activity result is reported as “Toxic”.
For the compound `Cc1ccc(C(=O)Nc2ccc(CN)cc2)c(O)c1.Cl`, the IC50 is 2.37 µM at Kallikrein-6 [1] and 26.3 µM on Kallikrein-1 [3]. At Kallikrein-6 [2], this compound displayed a Ki of 2 µM. Also, the inhibition in series [4] is 34%; at Caspase-6 (Homo sapiens), 5%; in series [5] it was 32%; on Trypsin (Homo sapiens), 15%; on Trypsin-3 (Homo sapiens), 20%; with Prothrombin/thrombin, 0%. Further, in series [7], the viability at 24 h, 50 µM is 65%. The result with CG-4 [8] was Active. Moreover, the Activity result in series [9] is “Non-Toxic”; in series [10], “Non-Toxic”; in [13], “Not Active”. The recovery in series [11] is over 90%. In addition, the half-life (as a rule, how long it takes for the measured level to halve) in series [12] is over 2 h. Besides, the result in the series with Microglia [14] and in the series with Microglia [15] was inactive.
With `CC(C)c1ccc(C(=O)Nc2ccc(CN)cc2)c(O)c1`, the values for the IC50 on Kallikrein-6 [1] and at Kallikrein-1 [3] were 3.63 µM and 8.4 µM, respectively. Besides, the affinity on Kallikrein-6 [2], expressed as Ki, was 1.5 µM. The inhibition in series [4] came out at 58%; at Caspase-6 (Homo sapiens), 12%; in series [5] it was 1%; at Trypsin (Homo sapiens), 91%; at Trypsin-3 (Homo sapiens) it was 73%; in the series with Prothrombin/thrombin, 32%.
On to `COc1ccc2c(O)c(C(=O)Nc3ccc(CN)cc3)ccc2c1`, for which, at Kallikrein-1 [3], the IC50 was 16.1 µM. The inhibition in series [4] turned out to be 45%; on Caspase-6 (Homo sapiens), 70%; in series [5], 28%; on Trypsin (Homo sapiens) it was 41%; at Trypsin-3 (Homo sapiens) it was 32%.
With `Cc1ccc2ccc(C(=O)Nc3ccc(CN)cc3)c(O)c2c1`, the IC50 on Kallikrein-1 [3] worked out at 49.4 µM. The inhibition was 53% in [4]; 31% at Caspase-6 (Homo sapiens); 27% in [5]; 32% at Trypsin (Homo sapiens); 21% on Trypsin-3 (Homo sapiens); 6% in the series with Prothrombin/thrombin.
For the compound `Cl.NCc1ccc(NC(=O)c2cc3ccccc3cc2O)cc1`, at Kallikrein-1 [3], the IC50 stood at 5.1 µM. For the same compound, the inhibition in series [4] was 61%; on Caspase-6 (Homo sapiens) it was 40%; in series [5] it was 25%; at Trypsin (Homo sapiens), 25%; at Trypsin-3 (Homo sapiens) it was 36%. For the same compound, in [7], the viability at 24 h, 50 µM amounted to 65%. Besides, the inhibition constant (Ki) at Plasminogen was 1.3 µM; on Kallikrein-1 [16] it was 2.4 µM. For the same compound, the results for the Activity result in [9], in series [10] and in [13] were “Non-Toxic”, “Non-Toxic” and “Not Active”, respectively. In addition, the recovery in series [11] is over 90%. The half-life in [12] was over 2 h. The outcome in the series with Microglia [14] and in the series with Microglia [15] was Active.
At Kallikrein-6 [2], `CC(C)(C)c1ccc(O)c(C(=O)Nc2ccc(CN)cc2)c1.Cl` showed a Ki of 4.3 µM. The IC50 at Kallikrein-1 [3] stood at 38.6 µM. Besides, the inhibition was determined as 16% in series [4]; 13% at Caspase-6 (Homo sapiens); 20% in [5]; 5% at Trypsin (Homo sapiens); 15% on Trypsin-3 (Homo sapiens); 2% in the series with Prothrombin/thrombin. Moreover, the Activity entry (in the series on Cortical neurone [17]; in series [19]) was “Toxic” in each case. For the same compound, in the series on CG-4 [18], the result was Active.
